Myeloid diff 2: myeloid differentiation induction; ER-HoxA9 myeloid progenitors, lysozyme-GFP differentiation, flow cytometry; 1% of 360,000 active; AID 624256; calls only at 10 µM;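 active means normalized GFP-positive differentiation at or above the plate's own cutoff, the solvent-only control mean plus 3 SD; inconclusive means no clear call, values can overlap the other calls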;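 further: cells exposed to compound for four days before flow analysis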
CSN deneddyl inh: inhibitors of human CSN-mediated cullin deneddylation; Purified CSN, SCF-Nedd8-OG deneddylation, fluorescence polarization; 0.38% of 360,000 active; inhibition, % at 12.5 µM; AID 651999; Q92905;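 active means pattern-corrected inhibition above about 35%, with an unprinted fluorescence ratio check between 0.5 and 1.5, limit read from the data, passing the limit was not always enough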;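 further: 0% = enzyme with substrate and 100% = substrate without enzyme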
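Test system: Human Csn5 produced in HEK293T cells | Compound: 12.5 µM single point | Times: 90 min, room temperature | Signal: Fluorescence polarization readout | Read-out basis: % inhibition of substrate cleavage by Csn5 | Controls: no-enzyme wells high, enzyme-with-substrate wells low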
TPT1 inh: inhibitors of Candida albicans tRNA 2'-phosphotransferase TPT1. recombinant caTPT1, FP RNA substrate dephosphorylation. inhibition, % at 5 µM. 0.81% of 300,000 active;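 active means inhibition above the mean of all tested compounds plus 3 SD, set per screening campaign, cut at about 24% in these data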;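 further: plate controls were DMSO alone for no effect and ferristatin control at 100 nM for full effect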
HNF4A DNA FP: change in binding of human HNF4 alpha to DNA; activity change, % at 10 µM; HNF4a-FITC DNA binding, fluorescence polarization, 1 h; P41235; 0.3% of 360,000 active; in the data active means activity change above about 30%, passing the limit was not always enough
Target sequence (P41235 whole entry, looked up): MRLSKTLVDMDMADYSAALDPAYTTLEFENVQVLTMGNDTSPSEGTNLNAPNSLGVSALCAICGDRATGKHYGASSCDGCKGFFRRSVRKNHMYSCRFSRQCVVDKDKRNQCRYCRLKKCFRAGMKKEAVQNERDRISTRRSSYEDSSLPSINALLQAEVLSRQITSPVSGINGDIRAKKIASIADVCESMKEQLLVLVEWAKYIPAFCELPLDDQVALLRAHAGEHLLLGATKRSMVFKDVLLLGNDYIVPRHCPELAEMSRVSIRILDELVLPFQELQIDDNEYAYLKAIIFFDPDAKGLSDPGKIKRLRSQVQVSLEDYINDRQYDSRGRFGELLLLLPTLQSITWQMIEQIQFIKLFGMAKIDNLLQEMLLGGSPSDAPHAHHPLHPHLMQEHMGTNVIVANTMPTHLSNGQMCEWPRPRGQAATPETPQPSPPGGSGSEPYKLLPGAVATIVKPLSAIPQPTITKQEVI
Rpn11 block: blocks the human proteasome subunit Rpn11; 0.59% of 360,000 active; human 26S proteasome, Ub4-pepOG fluorescence polarization; 20S core pre-blocked with epoxomicin; O00487; inhibition, % at 20 µM;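 active means inhibition at 20 µM, scaled to each plate's controls, above about 33%, limit read from the data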
The depositor's hits bear a star; i = inactive; ? = inconclusive; / = no result shown; + = active, no number. Rows were chosen to be rich in hits. Some 2.3% of all compounds tested hit in one or more screens of this group.

SMILES	Myeloid diff 2	CSN deneddyl inh	TPT1 inh	HNF4A DNA FP	Rpn11 block
COc1ccc(S(=O)(=O)NCc2cccnc2)cc1OC	i	-2	-8	46*	5
Oc1oc(-c2cccc3ccccc23)nc1/C=N/c1nccs1	i	13	31*	-2	34
Cc1c(Cc2ccccc2)c(=O)oc2cc(OCC(=O)NCC3CCC(C(=O)O)CC3)ccc12 (stereo unspecified)	i	-2	-1	0	-2
COC(=O)Nc1ccc2c(c1)N(C(=O)CCCl)c1ccccc1S2	+	3	/	-2	1
O=C(CSc1nnc(-c2ccco2)o1)c1ccc[nH]1	i	38*	6	-3	-10
OCCNc1ncnc2c1ncn2[C@H]1CN(Cc2ccco2)C[C@@H](CO)O1	i	-6	/	-4	-2
COc1ccc(N(C(=O)c2ccncc2)S(=O)(=O)c2ccccc2)cc1	i	1	-5	1	-7
Cc1cc(C)n(-c2nc3nonc3nc2Nc2cccc(C)c2C)n1	i	57*	3	-14	-6
O=C(CN1CCCc2ccccc21)NC(=O)NCc1ccccc1	i	-2	0	-3	34
CCCCCN(C(=O)CN1CCC(Cc2ccccc2)CC1)c1c(N)n(CCCC)c(=O)[nH]c1=O	i	11	5	37*	19
COC(=O)c1ccccc1NC(=O)CSc1nnc(C(CO)NC(=O)c2ccccc2Cl)n1C (stereo unspecified)	i	-6	4	37*	-4
O=C(O)C1c2ccccc2Cc2ccccc21	i	4	/	2	-4
Cc1cccc(-n2ncc3c(NCc4ccccc4)ncnc32)c1	+	2	-4	-1	-6
CCCCNC(=O)C(=O)Nc1cc2c3c(c1)CCC(=O)N3CCC2	i	5	-3	-2	-3
COc1cc(C(=O)N2CCC(NC(=O)C(Cc3ccc(C(C)C)cc3)NC(C)=O)CC2)cc(OC)c1OC (stereo unspecified)	i	0	-4	52*	7
COc1ccc(NS(=O)(=O)c2cc(NC(=O)/C=C/c3ccccc3OC)ccc2N2CCCCC2)cc1	i	3	-4	8	-3
CCOc1ccc(-n2c(SCC(=O)N3CCc4ccccc43)nnc2-c2c[nH]c3ccccc23)cc1	i	141*	0	38*	5
O=c1ccc(-c2ccc(S(=O)(=O)NCc3cccc(Br)c3)s2)n[nH]1	i	-4	-2	36*	-5
CN1/C(=C\C=Nc2ccc3ccccc3c2)C(C)(C)c2ccccc21	i	15	49*	30	36
CN(C)CCNC(=O)c1ccc(Cl)s1	+	-1	3	-3	-3
CC12CCC(=O)N1C(C(=O)Nc1ccc(SC(F)F)cc1)CS2 (stereo unspecified)	i	2	3	-1	-9
CCOc1cc(NC(=O)C(C)C)c(OCC)cc1NC(=O)Nc1ccccc1	i	0	0	-1	0
Cc1cccc(C)c1NC(=O)C1(C)CSCC(=O)N1Cc1ccco1 (stereo unspecified)	i	94*	/	40*	/
O=C(Nc1ccncc1)c1cccc(S(=O)(=O)N2CCc3ccccc32)c1	+	2	1	0	0
Nc1cc(-c2ccccc2)nn1S(=O)(=O)c1ccc(Br)cc1	i	+	1	2	-3
O=[N+]([O-])c1ccc(N2CCOCC2)cc1N1CCCCC1	i	4	-2	9	7
COc1ccccc1C(CNC(=O)CN1C(=O)NC(C)(c2ccc3ccccc3c2)C1=O)N1CCCC1 (stereo unspecified)	i	-2	/	-2	5
CCCNC(=O)c1ccccc1NC(=O)c1ccccc1N(C)S(=O)(=O)c1ccc(C)cc1	+	-3	/	0	-2
